Assay results from different studies.
Each line is one published result; the experiments were not run side by side.
ROCK1: Rho-associated protein kinase 1 (ROCK1, Homo sapiens, UniProt Q13464)
Aldo-keto reductase family 1 member B1: Aldo-keto reductase family 1 member B1 (Bos taurus, UniProt P16116)
FLT3: Receptor-type tyrosine-protein kinase FLT3 (FLT3, Homo sapiens, UniProt P36888)
FAAH: Fatty-acid amide hydrolase 1 (FAAH, Homo sapiens, UniProt O00519)
EAPA: Endothiapepsin (EAPA, Cryphonectria parasitica, UniProt P11838)
CSNK1D: Casein kinase I isoform delta (CSNK1D, Homo sapiens, UniProt P48730)
TYRO3: Tyrosine-protein kinase receptor TYRO3 (TYRO3, Homo sapiens, UniProt Q06418)
F2: Prothrombin (F2, Bos taurus, UniProt P00735)
MMP3: Stromelysin-1 (MMP3, Homo sapiens, UniProt P08254)
DHFR: Dihydrofolate reductase (DHFR, Homo sapiens, UniProt P00374)

`CC(C)(C)n1nc(-c2ccc3nc(OC4CC4)ccc3c2)c(C(N)=O)c1N` gave an IC50 of > 10000 nM (ROCK1; cell-free assay).
`COc1cccc(-n2c(-c3ccc([N+](=O)[O-])cc3)cs/c2=N/N=C\c2c[nH]c3ccccc23)c1` has an IC50 of 4210 nM (Aldo-keto reductase family 1 member B1; enzyme activity; inhibitor; absorbance).
For `c1cc(Nc2nccc(NC3CCCCC3)n2)cc(-c2cnccn2)c1`, the IC50 was 20 nM (FLT3; enzyme activity; inhibitor).
For `O=C(Oc1nsnc1N1CCCCC1)N1CCCC1`, the IC50 was 813 nM (FAAH; enzyme activity; inhibitor; cell membranes).
With `CSCC[C@H](NC(=O)[C@H](Cc1c[nH]c2ccccc12)NC(=O)CNC(=O)[C@H](Cc1ccc(O)cc1)NC(=O)[C@H](C)NC(=O)[C@@H](CCC(=O)O)NC(=O)CN1CCN(CC(=O)O)CCN(CC(=O)O)CCN(CC(=O)O)CC1)C(=O)N[C@@H](CC(=O)O)C(=O)N[C@@H](Cc1cccc2ccccc12)C(N)=O` the IC50 was 3.51 nM (Gastrin/cholecystokinin type B receptor (CCKBR, Homo sapiens, UniProt P32239); ligand displacement; radioligand).
The IC50 of `Fc1ccc(C2CCN(c3nc(-c4ccccn4)nc4ccccc34)C2)cc1` (stereo not drawn) is reported as > 100000 nM (Sterol 14-alpha demethylase (CYP51, Trypanosoma cruzi, UniProt Q7Z1V1); enzyme activity; inhibitor; fluorescence).
`O=C(Oc1nsnc1N1CCN(c2ccccc2)CC1)N1CCCCC1` has an IC50 of 209 nM (FAAH; enzyme activity; inhibitor; cell membranes).
For `CC(C)Nc1ccnc(Nc2cccc(-c3ccncc3)c2)n1`, the IC50 was 284 nM (FLT3; enzyme activity; inhibitor).
`CC(Cc1ccc(C(C)(C)C)cc1)C(NN)c1nnnn1Cc1ccc2c(c1)OCO2` (stereo not drawn) gave an IC50 of 18000 nM (EAPA; enzyme activity; inhibitor; fluorescence).
For `CC(C)Nc1ccnc(Nc2cccc(-c3nccs3)c2)n1`, the IC50 was 475 nM (FLT3; enzyme activity; inhibitor).
The IC50 of `CN1CCN(c2ccc(Nc3ncc4cc(C#N)c(=O)n(C5CCCC5)c4n3)cc2)CC1` is reported as 1770 nM (CSNK1D; enzyme activity; inhibitor).
The IC50 of `O=C(Nc1ccc(Br)cc1)N1CCC(n2c(=O)[nH]c3c(Br)cccc32)CC1` is reported as > 100000 nM (Formamidopyrimidine-DNA glycosylase (Escherichia coli, UniProt P05523); enzyme activity; inhibitor).
For `O=C(Oc1nsnc1N1CCCCC1)N1CCc2ccccc2C1`, the IC50 was 562 nM (FAAH; enzyme activity; inhibitor; cell membranes).
For `C[C@@H]1Cc2ccccc2N1C(=O)NCCCCN(C)[C@@H]1Cc2cccc3[nH]c(=O)n(c23)C1`, the IC50 was > 10000 nM (5-hydroxytryptamine receptor 2C (HTR2C, Homo sapiens, UniProt P28335); ligand displacement; radioligand).
With `C/C(=N/N=c1/scc(-c2ccc(Cl)cc2)n1-c1ccc(F)cc1)c1ccc2c(c1)OCCO2` the IC50 was 9630 nM (Aldo-keto reductase family 1 member B1; enzyme activity; inhibitor; absorbance).
`CC[C@@H](C)Nc1ccnc(Nc2cccc(-c3cccnc3)c2)n1` has an IC50 of < 6 nM (FLT3; enzyme activity; inhibitor).
`Cc1ccc(NC(=O)c2ccc(C)c(C(F)(F)F)c2)cc1C#Cc1nn(C2CCC(O)CC2)c2ncnc(N)c12` (stereo not drawn) gave an IC50 of 351 nM (TYRO3; enzyme activity; inhibitor; radiometric).
With `CC[C@H](C)[C@H](NC(C)=O)C(=O)N[C@@H](CCC(=O)O)C(=O)N[C@H](C(=O)N[C@H](C=O)CC(=O)O)[C@@H](C)O` the IC50 was 784 nM (Caspase-4 (CASP4, Homo sapiens, UniProt P49662); enzyme activity; inhibitor).
`CC1=C(/C=C/C(C)=C/C=C/C(C)=C/CO)C(C)(C)CCC1` has an IC50 of 531000 nM (F2; enzyme activity; inhibitor; fluorescence).
With `C/C(=N/N=c1/scc(-c2ccc(Cl)cc2)n1-c1ccccc1)c1ccc2c(c1)OCCO2` the IC50 was 14500 nM (Aldo-keto reductase family 1 member B1; enzyme activity; inhibitor; absorbance).
For `O=C(Oc1nsnc1N1CCC(Cc2ccccc2)CC1)N1CCCCC1`, the IC50 was 324 nM (FAAH; enzyme activity; inhibitor; cell membranes).
With `CNC(=O)c1cc2c(Oc3ccc(NC(=O)C4(C(=O)Nc5ccc(F)cc5)CC4)cc3)ccnc2cc1OC` the IC50 was 13 nM (TYRO3; enzyme activity; inhibitor; radiometric).
`Cc1ccc(C(=O)Nc2ccc(Oc3cc4cnn(C)c4cc3-c3cn[nH]c3)c(F)c2)c(=O)n1-c1ccc(F)cc1` gave an IC50 of 28 nM (TYRO3; cell growth or viability; ATP luminescence).
`COc1ccc2c(Oc3ccc4c(C(=O)Nc5ccccc5N)cccc4c3)ccnc2c1` gave an IC50 of > 500 nM (Aurora kinase A (AURKA, Homo sapiens, UniProt O14965); enzyme activity; inhibitor).
`CC(=N/N=c1\scc(-c2ccc(Br)cc2)n1-c1cccc2ccccc12)C12CC3CC(CC(C3)C1)C2` gave an IC50 of 12900 nM (Aldo-keto reductase family 1 member B1; enzyme activity; inhibitor; absorbance).
With `CC1=C(/C=C/C(C)=C/C=C/C(C)=C/C(=O)O)C(C)(C)CCC1` the IC50 was 223000 nM (F2; enzyme activity; inhibitor; fluorescence).
`Nc1nc(Nc2ccc3c(c2)CC[C@@H](N2CCCC2)CC3)nn1-c1cc2c(nn1)-c1ccccc1CCC2` has an IC50 of 927 nM (TYRO3; enzyme activity; inhibitor).
The IC50 of `FC(F)(F)C1(Nc2ccnc(Nc3cccc(-c4cccnc4)c3)n2)CC1` is reported as < 6 nM (FLT3; enzyme activity; inhibitor).
`NNC(c1nnnn1CC(c1ccccc1)c1ccccc1)C1CCCCC1` (stereo not drawn) has an IC50 of 96800 nM (EAPA; enzyme activity; inhibitor; fluorescence).
For `CC(C)Nc1ccnc(Nc2ccccc2-c2ccccc2)n1`, the IC50 was > 24000 nM (FLT3; enzyme activity; inhibitor).
For `COc1ccc(S(=O)(=O)N2Cc3cc(O)c(O)cc3CC2C(=O)NO)cc1` (stereo not drawn), the IC50 was 10000 nM (MMP3; enzyme activity; inhibitor).
`CC(C)(C)n1nc(-c2cnc3cc(OC4CC4)ccc3c2)c(C(N)=O)c1N` gave an IC50 of > 10000 nM (ROCK1; cell-free assay).
The IC50 of `c1ccc(-c2cccc(Nc3nccc(NC4CCCCC4)n3)c2)cc1` is reported as > 12000 nM (FLT3; enzyme activity; inhibitor).
`CN(C)c1ccc(Nc2nc(-c3ccncc3)nc3c2CC(N)CC3)cc1` (stereo not drawn) gave an IC50 of ~4500 nM (Prostaglandin G/H synthase 1 (PTGS1, Homo sapiens, UniProt P23219); enzyme activity; inhibitor).
`C/C(=N/N=c1/scc(-c2ccc(Br)cc2)n1-c1ccccc1)c1ccc2c(c1)OCCO2` has an IC50 of 5960 nM (Aldo-keto reductase family 1 member B1; enzyme activity; inhibitor; absorbance).
`Cc1ccc2nc(-c3ccc([N+](=O)[O-])cc3)n(Cc3ccc(Cl)cc3)c2c1` has an IC50 of 8010 nM (DHFR; enzyme activity; inhibitor).
The IC50 of `Cc1cnc(-c2ccc(-c3ccc(NC(=O)Nc4c(F)cc(F)cc4F)cc3F)c3c2C(=O)NC3)[nH]1` is reported as 3 nM (Aurora kinase C (AURKC, Homo sapiens, UniProt Q9UQB9); enzyme activity; inhibitor).
For `Cc1nccc2c1c(=O)n(C)c1cc(OC[C@@H](N)CC(C)C)c(C#N)cc21`, the IC50 was 45 nM (BMP-2-inducible protein kinase (BMP2K, Homo sapiens, UniProt Q9NSY1); enzyme activity; inhibitor).
`C/C(=N/N=c1/scc(-c2ccc(Br)cc2)n1Cc1ccccc1)c1ccc2c(c1)OCCO2` gave an IC50 of 1390 nM (Aldo-keto reductase family 1 member B1; enzyme activity; inhibitor; absorbance).
`O=C(Nc1cccnc1)N1CCC(Cc2cccc(Oc3ccc(C(F)(F)F)cn3)c2)CC1` gave an IC50 of > 10000 nM (Monoglyceride lipase (MGLL, Homo sapiens, UniProt Q99685); enzyme activity; inhibitor; absorbance).
The IC50 of `CC(C)C[C@H](CC(=O)NO)C(=O)N[C@@H](Cc1ccccc1)C(=O)NCCN1CCOCC1` is reported as 225 nM (MMP3; enzyme activity; inhibitor; fluorescence).
For `O=C1NCCc2sc(-c3ccncc3)cc21`, the IC50 was 1400 nM (CSNK1D; enzyme activity; inhibitor).
`Cc1ccc2nc(-c3ccc(Cl)cc3)n(Cc3ccccc3)c2c1` has an IC50 of 2350 nM (DHFR; enzyme activity; inhibitor).
`CCNc1ccnc(Nc2cccc(-c3cccnc3)c2)n1` has an IC50 of 47.5 nM (FLT3; enzyme activity; inhibitor).
`O=C(Nc1ccccc1C=NNS(=O)(=O)c1ccc2ccccc2c1)c1ccc([N+](=O)[O-])cc1` has an IC50 of 27000 nM (UDP-N-acetylmuramate--L-alanine ligase (murC, Escherichia coli K-12, UniProt P17952); enzyme activity; inhibitor; absorbance).
